# The list is not random: actives were taken first. Their share in the collection is about 3.7%.
# KCNK3 block: human KCNK3 channel inhibition, primary screen; AID 602410; 340,000 compounds, 0.84% hits; B-score at 10 µM; CHO-KCNK3 thallium flux, FluxOR fluorescence; hits give low values;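 active means B-score under library mean minus 4 SD, starting fluorescence ratio at most library mean plus 5 SD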;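 further: more negative B-score means stronger inhibition of thallium flux through KCNK3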
# KCNQ1 pot: human KCNQ1 channel potentiation or activation | B-score at 10 µM | 310,000 compounds, 0.35% hits | AID 2648 | P51787 | CHO-K1 KCNQ1, thallium flux FluxOR fluorescence; hits give high values;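 active means fluorescence ratio B-score, a plate-corrected score, at least three library SD, with initial intensity B-score within 5 SD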
#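 Schedule – 37 °C overnight plating, 90-min dark dye load, 20-min compound pretreatment · System – stable KCNQ1 CHO-K1 line · Probe or stimulus – thallium- and potassium-containing depolarizing buffer · Measured by – kinetic FluxOR fluorescence, 10 s baseline plus 110 s post-stimulus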
# KCNK9 block: blocks the human KCNK9 two-pore domain potassium channel. Q9NPC2. HEK293 KCNK9, FluxOR thallium flux fluorescence; hits give low values. B-score at 10 µM. 310,000 compounds, 1.2% hits;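 active means ratio B-score over 3 SD below the library mean, with starting fluorescence within 5 SD of its mean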;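 further: negative B-score means less thallium flux so channel inhibition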
# KCNQ1 inh: blocks the human KCNQ1 potassium channel; B-score at 10 µM; CHO-K1 KCNQ1, FluxOR thallium flux fluorescence; hits give high values; 310,000 compounds, 1.3% hits; P51787;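 active means compounds whose thallium flux B-score, printed positive for inhibition, exceeds three library SD while starting fluorescence stays within three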;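 further: channel opened by potassium depolarization with thallium stimulus after 20 min compound exposure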
# hERG protect: hERG (human) protection from proarrhythmic block; Q12809; CHO-hERG, FluxOR thallium flux, dofetilide IC70 present; activation (rescue from dofetilide block), less the hit threshold, % at 10 µM; 310,000 compounds, 0.51% hits; AID 1511;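 active means activation above the mean of controls blocked by dofetilide plus 5 SD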;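 further: thallium influx through hERG after potassium depolarization seen as dye fluorescence rise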
# Kir21 inh: blocks the mouse Kir2.1 inward-rectifier potassium channel | 310,000 compounds, 0.85% hits | HEK293-Kir2.1, FluxOR thallium flux fluorescence; hits give low values | B-score at 10 µM;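 active means fluorescence ratio B-score at or below minus 3 SD of library scores, with starting-brightness B-score within 2 SD, cut at about -4.2 in these data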;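 further: channel flux triggered by added potassium and thallium sulfate stimulus; B-score of peak minus minimum fluorescence over baseline after thallium stimulus; more negative B-score means stronger Kir2.1 block with less thallium influx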
# Target sequence (P35561 whole entry, looked up): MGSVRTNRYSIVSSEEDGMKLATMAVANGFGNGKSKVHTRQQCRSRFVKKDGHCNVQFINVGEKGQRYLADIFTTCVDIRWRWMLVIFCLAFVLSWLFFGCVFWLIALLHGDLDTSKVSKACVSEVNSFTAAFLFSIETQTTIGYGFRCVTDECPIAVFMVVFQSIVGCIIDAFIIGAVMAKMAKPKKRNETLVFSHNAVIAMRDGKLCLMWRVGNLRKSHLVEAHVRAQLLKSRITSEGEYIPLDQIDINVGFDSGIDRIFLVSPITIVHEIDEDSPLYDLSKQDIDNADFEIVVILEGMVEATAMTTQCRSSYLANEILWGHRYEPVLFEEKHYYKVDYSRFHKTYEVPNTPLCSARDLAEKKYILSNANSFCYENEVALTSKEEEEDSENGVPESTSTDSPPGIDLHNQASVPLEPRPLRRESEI
# KCNK9 block conf: human KCNK9 inhibitor confirmation | inhibition, % at 10 µM | HEK293 KCNK9 cells, FluxOR thallium flux fluorescence | 4,900 compounds, 43% hits | shares compounds with KCNK9 block;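 active means thallium signal inhibited by more than 5 SD of the compound-free buffer control wells, on both duplicate plates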;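 further: 0% = assay buffer control wells without compound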
# Kir2-1 spec: selectivity of KCNK9 modulators against mouse Kir2.1 | shares compounds with KCNK9 block | Kir2.1 cells, FluxOR thallium flux fluorescence | inhibition, % at 10 µM | 4,900 compounds, 4% hits | AID 492993;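 active means thallium signal drop more than 5 SD beyond the mean of the no-compound control wells, seen in both duplicate plates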;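 further: signal is fluorescence rise after thallium addition divided by baseline fluorescence; plate controls were assay buffer only for no effect and full block by chlorpromazine control for full effect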
# HEK293 Tl ctr: non-induced cell nonspecific activity of KCNK9 modulators | shares compounds with KCNK9 block | non-induced KCNK9-HEK293, FluxOR thallium flux | inhibition, % at 10 µM | 4,900 compounds, 40% hits | AID 492997;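 active means thallium signal drop beyond 5 SD of the untreated control mean, on both duplicate plates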;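 further: plate controls were buffer only IC0 wells for no effect and SID17386958 at its maximal inhibitory level for full effect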
# Starred values were filed as active, the others as inactive; i = inactive; / = no result shown.
SMILES,KCNK3 block,KCNQ1 pot,KCNK9 block,KCNQ1 inh,hERG protect,Kir21 inh,KCNK9 block conf,Kir2-1 spec,HEK293 Tl ctr
CCOC(=O)N/N=C/c1c(C)c(C(=O)c2ccc(F)cc2)n2ccccc12,i,i,-11*,i,-12,-0.04,i,i,i
Cc1ccc(-n2ccnc2SCC(=O)c2c(N)n(C3CC3)c(=O)[nH]c2=O)cc1C,i,/,/,/,/,/,/,/,/
CCOc1ccc(NC(=O)CN(C)C(=O)/C=C/c2ccco2)cc1OCC,i,/,/,/,/,/,/,/,/
CCC(C)N(C(=O)Cn1nnc2ccccc21)C(C(=O)Nc1ccc(F)cc1)c1cccc(OC)c1 (centres undefined),i,i,-9.2*,i,-4,1.3,36%*,i,i
COc1ccccc1C(=O)Oc1ccc(C(C)C)cc1,i,i,i,i,-3,-1.9,i,i,30%*
COCc1ccc(C(=O)N2CCCC(C(=O)c3ccc(SC)cc3)C2)s1 (centres undefined),i,i,i,i,-2,-0.54,i,i,i
Cc1cccc(OCc2nc(-c3ccc(Br)o3)no2)c1,i,i,i,i,-7,0.42,i,i,24%*
CCCn1c(C(C)C)n[nH]c1=S,i,i,i,i,-11,-0.52,/,/,/
O=S(=O)(c1ccc(F)cc1)N1CC2CCCN2c2ccc(C(F)(F)F)cc21 (centres undefined),i,i,-13*,i,-12,0.48,30%*,i,42%*
COc1ccc(CN2C(=O)C(Cc3ccccc3)Nc3ncnc(N4CCCCC4)c32)cc1 (centres undefined),i,i,-13*,i,-9,0.04,54%*,i,27%*
C/C(=C\c1ccc(F)cc1)C(=O)c1c(C)cc(C)[nH]c1=O,i,i,i,i,-6,-0.94,/,/,/
Cc1ccc(Cl)cc1N(CC(=O)NC(C)c1ccccc1)S(C)(=O)=O (centres undefined),i,i,i,i,-10,-0.56,/,/,/
CN(C)c1ccc(/C=N/n2c(-c3ccccc3Br)n[nH]c2=S)cc1,i,i,i,i,-3,0.45,i,i,i
Cc1cccc(NC(=O)CN2CCC(C(=O)c3ccc4c(c3)OCCO4)CC2)c1,i,i,i,i,-10,1.6,i,i,i
CCC(=O)c1ccc(OCC(=O)OCC(=O)c2cc(C)n(C)c2C)cc1,i,i,i,i,-4,1.3,/,/,/
CC(C)(C)N1C(=O)[C@H]2[C@@H](c3ccc(Br)cc3)N3C(=O)N(c4cccc(Cl)c4)C(=O)[C@@]3(Cc3ccccc3)[C@H]2C1=O,i,i,-8.4*,i,-5,-0.55,i,i,26%*
C[C@]12CC[C@H](O)C[C@@H]1CC[C@@H]1[C@@H]2CC[C@@]2(C)[C@H]1CCC(=O)[C@]21CCCO1,i,/,/,/,/,/,/,/,/
CCOC(=O)C1=C(CSc2nc(C)cc(C)c2C#N)OC(N)=C(C#N)C1c1ccccc1 (centres undefined),i,i,-14*,i,-16,1.6,56%*,i,48%*
COc1ccc(/C=C2/SC(c3ccc(C)cc3)=NC2=O)cc1OC,i,i,i,i,-6,-1.1,/,/,/
Cc1ccc(C(=O)Nn2cnnc2)cc1Cl,i,i,i,i,-7,-1.8,/,/,/
O=C(c1ccco1)N1CCCC(c2nc3c(nnn3Cc3ccccc3)c(=O)[nH]2)C1 (centres undefined),i,i,i,i,-6,0.05,/,/,/
COc1ccc(NC(=O)CN(C)Cc2cccs2)cc1Cl,-11*,i,-13*,i,-12,-1.5,32%*,i,33%*

# Bioassay records deposited in PubChem BioAssay by Johns Hopkins Ion Channel Center.
